E-selectin induc: induces E-selectin expression in human endothelial cells | AID 686992 | activation, % at 7.58 µM | 260,000 tested, 0.37% active | P16581 | HUVEC E-selectin immunofluorescence imaging; normalized: neutral wells 0, TNF-alpha wells 100;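 active = mean E-selectin-positive cell signal at least 10% of the positive control, reached in at least 60% of replicates, without over 20% cell loss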
Target sequence (P16581 whole entry, looked up): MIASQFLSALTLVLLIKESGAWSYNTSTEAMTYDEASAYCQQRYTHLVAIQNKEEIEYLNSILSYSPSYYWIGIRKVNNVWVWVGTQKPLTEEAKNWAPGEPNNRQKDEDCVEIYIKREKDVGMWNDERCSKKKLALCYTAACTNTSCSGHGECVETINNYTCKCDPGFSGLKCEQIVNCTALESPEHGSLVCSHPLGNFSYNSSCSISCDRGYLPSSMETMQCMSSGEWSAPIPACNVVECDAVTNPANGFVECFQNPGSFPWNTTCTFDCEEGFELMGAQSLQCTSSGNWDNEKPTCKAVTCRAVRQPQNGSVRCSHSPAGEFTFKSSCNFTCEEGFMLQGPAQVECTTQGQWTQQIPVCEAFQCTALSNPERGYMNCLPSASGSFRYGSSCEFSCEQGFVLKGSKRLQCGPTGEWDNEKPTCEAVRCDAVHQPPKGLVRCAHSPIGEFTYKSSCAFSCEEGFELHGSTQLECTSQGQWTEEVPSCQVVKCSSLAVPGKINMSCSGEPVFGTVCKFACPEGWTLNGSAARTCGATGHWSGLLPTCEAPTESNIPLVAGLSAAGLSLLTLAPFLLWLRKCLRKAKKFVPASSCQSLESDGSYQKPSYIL
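System: HUVEC / Compound: single concentration / Signal: immunofluorescence imaging / Read-out: percent E-selectin-positive cells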
Env fusion inh: blocks HIV Env-driven cell-cell fusion; HeLa-JRFL Env/CEM21 cell fusion, luciferase; inhibition, % at 12.3 µM; 360,000 tested, 1.1% active; AID 651610;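 active = mean replicate inhibition score of at least 50 and every replicate individually at or above 50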
F508del corr: CFTR F508del correction in bronchial cells; activity (quench increase), % at 7.58 µM; CFBE cells, YFP halide quenching; stimulated with forskolin plus potentiator P3; % fluorescence drop versus neutral controls; 350,000 tested, 0.36% active;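 active = mean added fluorescence quench of at least 8% versus neutral control, with both replicates also reaching 8%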;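 note: cells transiently co-express mutant CFTR-F508del with the halide-sensitive YFP; corrector assay measuring rescue of mutant channel to the surface after 24 h compound exposure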
FGF22 binding: FGF22 (human) thermal shift binding; Q9HCT0; AID 651658; activity (Tm shift, normalised), % at 9.99 µM; 340,000 tested, 1.5% active; recombinant FGF22 thermal shift, SYPRO orange fluorescence; percent of sucrose octasulfate shift, DMSO zero;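 active = mean Tm shift, scaled 0 neutral to 100 positive control, at about 1.3% or above, every replicate too, limit read from the data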
S100A4 inh HTS: inhibitors of human S100A4 binding to myosin IIA peptide; P26447; S100A4/TAMRA-MyoIIA peptide fluorescence polarization; inhibition, % at 10.7 µM; 360,000 tested, 0.14% active; AID 652163;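 active = mean inhibition of at least 70% across replicates, with every replicate also reaching that level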
Target sequence (P26447 whole entry, looked up): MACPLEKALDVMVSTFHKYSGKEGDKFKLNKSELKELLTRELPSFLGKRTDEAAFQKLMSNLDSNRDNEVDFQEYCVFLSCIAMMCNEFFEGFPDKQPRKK
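Material: S100A4 monomer protein / Buffer or medium: 50 mM HEPES pH 7.2, 10 mM CaCl2, 100 mM KCl / Times: 5 min incubation before reading / Benchmarks: neutral control DMSO, positive control TFP / Reagent: labelled myosin peptide probe, 5 nM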
Large screens that a line does not name were inactive; [ ] = another dose, or the depositor's remark. This is a sample that favours compounds with a hit; in the whole collection about 2.7% have one here.

COC(=O)NC1(C(F)(F)F)C(=O)Nc2c1c(=O)n(C)c(=O)n2C (stereo not given)	FGF22 binding 43
N#Cc1c(Cl)nsc1NC(=O)c1ccccc1	Env fusion inh 60 (no result: E-selectin induc)
COc1cc(C)c(Br)cc1S(=O)(=O)NCc1ccccc1	none (no result: E-selectin induc, Env fusion inh)
COc1ccc(S(=O)(=O)N(C)C[C@H]2Oc3c(NC(=O)Nc4ccc(C(F)(F)F)cc4)cccc3C(=O)N([C@@H](C)CO)C[C@H]2C)cc1	Env fusion inh 108[16.7 µM] (no result: E-selectin induc)
Cc1noc(C)c1S(=O)(=O)N(C)C[C@H]1OCCCC[C@@H](C)Oc2ccc(NC(=O)C3CCCCC3)cc2C(=O)N([C@@H](C)CO)C[C@@H]1C	none
Cn1cnc(S(=O)(=O)N[C@@H]2C=C[C@@H](CC(=O)NCC3CC3)O[C@H]2CO)c1	S100A4 inh HTS 107.9
C=CCN=c1scc(C)n1/N=C/c1ccc(O)c(O)c1	F508del corr 11
CC(C)N1CCc2c(sc(NC(=O)c3ccc([N+](=O)[O-])o3)c2C(N)=O)C1	Env fusion inh 106, F508del corr 15
CN1C(=O)c2ccccc2CC12c1ccccc1C(=O)N2C (stereo not given)	FGF22 binding 43.4
CO[C@H]1CN(C)C(=O)c2ccc(NC(=O)C3CCC3)cc2OC[C@@H](C)N(CC2CCCCC2)C[C@@H]1C	Env fusion inh 58[16.7 µM]
CN(C)CC(=O)Nc1ccc2c(c1)[C@@H]1C[C@H](CC(=O)NCc3ccc(Cl)cc3)O[C@H](CO)[C@@H]1O2	none (no result: Env fusion inh)
Cc1cc(OC(=O)c2ccc(S(=O)(=O)N3CCCC3)cc2)c([N+](=O)[O-])c(=O)[nH]1	FGF22 binding 43
Cc1noc(C)c1NC(=O)N(C)C[C@@H]1Oc2ncc(C3=CCCC3)cc2C(=O)N([C@H](C)CO)C[C@@H]1C	none
O=C(C[C@H]1CC[C@H](NC(=O)CC2CC2)[C@@H](CO)O1)NCc1ccc(Cl)cc1	none
O=C(O)Cn1cc(/C=C2/NC(=O)N(c3ccc(Cl)cc3)C2=O)c2ccccc21	FGF22 binding 2.4 (no result: E-selectin induc)
Cc1ccc(S(=O)(=O)N(C)C[C@@H]2Oc3ccc(NC(=O)Nc4cccc5ccccc45)cc3CC(=O)N([C@H](C)CO)C[C@@H]2C)cc1	Env fusion inh 56[16.7 µM], S100A4 inh HTS inconclusive
O=C(N/N=C/c1cc(Br)c(Br)s1)c1ccncc1	FGF22 binding 44
CC(C)CC(NS(=O)(=O)c1ccc2c(c1)oc(=O)n2C)C(=O)NC1CCCc2ccccc21 (stereo not given)	Env fusion inh 58
Cc1cc(=O)[nH]c(SCc2nc3ccc([N+](=O)[O-])cc3[nH]2)n1	none (no result: E-selectin induc, F508del corr)
O=C(Nc1ccc(Cl)cc1)N1C[C@H]2[C@@H](c3ccccc31)[C@H](CO)N2C(=O)C1CC1	none (no result: Env fusion inh)
CCOC(=O)[C@@H]1[C@H]2COc3cc(OC)ccc3[C@H]2N2C(=O)N(c3ccc(C(F)(F)F)cc3)C(=O)[C@]12C	Env fusion inh 109 (no result: E-selectin induc)
COc1ccccc1C(=O)C1CCCN(C(=O)c2cc(C(C)C)no2)C1 (stereo not given)	none
COc1ccc(S(=O)(=O)N2CCCCN3[C@H](CO)[C@H](c4ccc(C5=CCCC5)cc4)[C@@H]3C2)cc1	none (no result: Env fusion inh, S100A4 inh HTS)
CO[C@@H]1CN(C)C(=O)c2ccc(NC(=O)C3CCC3)cc2OC[C@H](C)N(CC2CCCCC2)C[C@@H]1C	none
Cc1cccc(NC(=O)C[C@H]2CC[C@H]3[C@@H](COc4ccc(NC(=O)C5CCC5)cc4C(=O)N3C)O2)c1	none
O=S(=O)(NC[C@@H]1CC[C@@H]2[C@@H](CN2Cc2cccc(-c3ccccn3)c2)O1)c1ccccc1	none (no result: E-selectin induc, Env fusion inh, FGF22 binding)
COc1ccc2c3c([nH]c2c1)[C@H](CO)N(C(=O)c1ccccc1)CC31CCN(C(=O)c2cccc(F)c2)CC1	none (no result: Env fusion inh)
O=C(CSCc1cccc(Br)c1)N=Nc1c(O)[nH]c2ccccc12	none (no result: E-selectin induc, F508del corr, FGF22 binding, S100A4 inh HTS)
C[C@H]1CCCCO[C@H](CN(C)C(=O)Nc2ccc(C(F)(F)F)cc2)[C@@H](C)CN([C@@H](C)CO)C(=O)c2cc(NS(=O)(=O)c3ccc(F)cc3)ccc2O1	Env fusion inh 78[16.7 µM] (no result: E-selectin induc)
CC(C)C[C@H]1CNC(=S)N1CC1CCCN1C[C@H](Cc1ccc(O)cc1)N1C[C@H](Cc2ccccc2)N(CC2CCCCCC2)C1=S (stereo not given in full)	Env fusion inh 58
C[C@H](CO)N1C[C@H](C)[C@H](CN(C)C(=O)Nc2ccc(C(F)(F)F)cc2)OCCCC[C@H](C)Oc2ccc(NS(=O)(=O)c3ccc(F)cc3)cc2C1=O	Env fusion inh 59[16.7 µM] (no result: E-selectin induc)
C[C@@H]1CN([C@@H](C)CO)C(=O)Cc2cc(N(C)C)ccc2O[C@H]1CN(C)C	none
COc1cc(C(=O)NC(C)c2cc(C)ccc2C)ccc1OCC(=O)N1CCOCC1 (stereo not given)	E-selectin induc 144
O=C(NC1CCCC1)N1CC2(C1)[C@@H](c1ccccc1)[C@@H](CO)N2S(=O)(=O)Cc1ccccc1	none (no result: Env fusion inh, FGF22 binding)
C=CC(=O)N1C/C(=C/c2ccccc2)C(=O)/C(=C\c2ccccc2)C1	Env fusion inh 78.9
CC(C)NC(=O)N1[C@@H](CO)[C@@H](c2ccccc2)C12CN(C(=O)Cc1cccnc1)C2	S100A4 inh HTS 125 (no result: Env fusion inh)
COC(=O)[C@H]1[C@H](CO)[C@H]2Cn3c(ccc(C4=CCCC4)c3=O)[C@H]2N1C(=O)C1CCC1	none (no result: Env fusion inh, FGF22 binding)
O=C(c1ccccc1F)N1CC(=O)N2[C@H](C1)[C@@H](c1ccc(-c3cccnc3)cc1)[C@@H]2CO	none (no result: Env fusion inh, FGF22 binding)
COc1ccccc1NC1=NC(C)(C)N=C(N)N1	none (no result: E-selectin induc, F508del corr, FGF22 binding, S100A4 inh HTS)
C[C@@H]1CN([C@@H](C)CO)C(=O)c2cccc(NC(=O)C3CC3)c2O[C@H]1CN(C)Cc1ccc(Cl)c(Cl)c1	none
O=C(CCCNS(=O)(=O)c1cccs1)N1CCN(c2cccc(Cl)c2)CC1	Env fusion inh 70.8 (no result: E-selectin induc, F508del corr, FGF22 binding, S100A4 inh HTS)
COC(=O)c1ccc(NC(=O)c2ccc(CN3CCOCC3)cc2)cc1	Env fusion inh 83.7 (no result: E-selectin induc, F508del corr, FGF22 binding, S100A4 inh HTS)
CN(CCOC(=O)c1ccccc1)Cc1ccccc1	none (no result: E-selectin induc, F508del corr, FGF22 binding, S100A4 inh HTS)
C[C@@H]1CCCCO[C@H](CN(C)S(=O)(=O)c2ccccc2)[C@H](C)CN([C@@H](C)CO)C(=O)c2cc(NS(=O)(=O)c3cccs3)ccc2O1	none (no result: E-selectin induc)
COc1cc(NS(=O)(=O)c2ccc(NC(=S)NC(C)=O)cc2)nc(OC)n1	none
CCCCN1C=CC(=C2C(=O)c3ccccc3C2=O)C=C1	Env fusion inh 84.0 (no result: E-selectin induc)
CCCC(=O)Nc1ccc2c(c1)C(=O)N(C)C[C@H](OC)[C@H](C)CN(C(=O)C1CCCC1)[C@@H](C)CO2	none
COc1ccccc1NC1=C(NC(C)=O)C(=O)c2ccccc2C1=O	F508del corr 8.2
CCOc1cccc(-c2nnc3sc(C4CCCCC4)nn23)c1	Env fusion inh 96 (no result: E-selectin induc, F508del corr, FGF22 binding, S100A4 inh HTS)
O=C(NC1=NCCS1)C1COc2ccccc2O1 (stereo not given)	Env fusion inh 98 (no result: E-selectin induc, F508del corr, FGF22 binding, S100A4 inh HTS)
CO[C@H]1CN(C)C(=O)c2ccc(NC(C)=O)cc2OC[C@@H](C)N(C(=O)C2CCCCC2)C[C@@H]1C	none (no result: Env fusion inh)
COc1ccccc1NC(=O)N[C@@H]1CC[C@@H](CC(=O)N[C@H](C)c2ccccc2)O[C@@H]1CO	none

Screens from PubChem BioAssay.
